Assay results gathered from unrelated publications.
Compare with care: the assays were run in different laboratories.
Cell line: Vero
Read-out: cell growth or viability

| Structure (SMILES) | assay | conditions | quantity | result |
| --- | --- | --- | --- | --- |
| O=[N+]([O-])c1ccc(-c2nn(-c3ccccc3)c3sc(NC(c4ccccc4O)P(=O)(Oc4ccccc4)Oc4ccccc4)nc23)cc1 (stereo not drawn) | SRB | – | IC50 | > 100 µM |
| [C-]#[N+]C(C)(C)C[C@@H]1C[C@H](C)[C@H]2CC[C@H](C)[C@@]3([N+]#[C-])CCC(=C)[C@@H]1[C@H]23 | – | – | IC50 | 99.7 µM |
| CO[C@H]1/C=C/O[C@@]2(C)Oc3c(C)c(O)c4c(O)c(c(/C=N/N5CCN(C)CC5)c(O)c4c3C2=O)NC(=O)/C(C)=C\C=C\[C@H](C)[C@H](O)[C@@H](C)[C@@H](O)[C@@H](C)[C@H](OC(C)=O)[C@@H]1C | – | – | IC50 | 113 µM |
| Nc1nc(N)c(CNCCc2ccc(Cl)c(Cl)c2)c(C2CC2)n1 | SRB | – | IC50 | 21 µM |
| FC(F)(F)Oc1ccc(Oc2ccc(CNCCNC3C4CC5CC(C4)CC3C5)cc2)cc1 (stereo not drawn) | – | 18 h | IC50 | 3.9 µg/mL |
| C[C@H]1O[C@H](O[C@H]2CC[C@H](n3ccc(NC(=O)c4ccc(NC(=O)[C@@](C)(N)CO)cc4)nc3=O)O[C@@H]2C)[C@H](O)[C@@H](O)[C@@H]1N(C)C | – | – | IC50 | > 100 µM |
| Cn1cc2c3c1C(=O)C(N)=C(Cl)C3=NCC2 | MTT | 72 h | IC50 | > 21.3 µM |
| NNC(=O)c1ccncc1 | – | 18 h | IC50 | 18000 µg/mL |
| COc1ccccc1CCNCc1c(N)nc(N)nc1C1CC1 | SRB | – | IC50 | > 100 µM |
| CN(C)c1ccc(C(Nc2nc3c(-c4ccc([N+](=O)[O-])cc4)nn(-c4ccccc4)c3s2)P(=O)(Oc2ccccc2)Oc2ccccc2)cc1 (stereo not drawn) | SRB | – | IC50 | > 100 µM |
| CCCCCCCCn1cc(CN2CCC3(CC2)OCCO3)c2ccc(OC)cc21 | – | – | IC50 | 46 µM |
| Nc1nc(N)c(CNCCc2cccc(F)c2)c(C2CC2)n1 | SRB | – | IC50 | > 100 µM |
| CN(CC[C@H](N)CC(=O)N[C@H]1C=C[C@H](n2ccc(N)nc2=O)O[C@@H]1C(=O)O)C(=N)N | – | – | IC50 | 13.9 µM |
| Nc1nc(N)c(CNCCc2ccccc2Cl)c(C2CC2)n1 | SRB | – | IC50 | 67 µM |
| N#CCCOc1ccc(Oc2ccccc2)cc1 | – | 72 h | CC50 | > 20 µM |
| CSc1c2c3c(n1C)C(=O)C(=O)C(Cl)=C3NCC2 | MTT | 72 h | IC50 | > 17.7 µM |
| Nc1nc(N)c(CNCCc2ccc(Cl)cc2Cl)c(C2CC2)n1 | SRB | – | IC50 | 31 µM |
| N#CCCCOc1ccc(Oc2ccccc2)cc1 | – | 72 h | CC50 | > 20 µM |
